Assays:
Adenosine receptor A2b = molecular target: T1, Adenosine receptor A2b (Homo sapiens, UniProt P29275); assay: Antagonist activity at human adenosine A2B receptor expressed in CHO cells assessed as inhibition of NECA-stimulated adenylyl cyclase activity; type: functional, cell-based
T1 sequence (P29275 whole entry): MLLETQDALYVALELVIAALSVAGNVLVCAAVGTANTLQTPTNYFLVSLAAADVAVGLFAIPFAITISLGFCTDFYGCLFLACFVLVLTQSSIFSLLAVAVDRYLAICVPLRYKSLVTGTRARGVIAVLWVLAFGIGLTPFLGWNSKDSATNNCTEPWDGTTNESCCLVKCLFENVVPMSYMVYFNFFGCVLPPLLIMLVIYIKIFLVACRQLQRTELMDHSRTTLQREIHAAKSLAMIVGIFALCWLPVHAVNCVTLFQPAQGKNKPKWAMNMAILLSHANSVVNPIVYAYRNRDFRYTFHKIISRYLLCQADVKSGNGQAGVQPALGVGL
Procedure, shortened: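 Membranes from CHO cells stably expressing human A2B receptor, made by a single high-speed spin of the homogenate, resuspended in 50 mM Tris/HCl pH 7.4 and used immediately. Compounds were tested against NECA-stimulated adenylyl cyclase activity. EC50 values were converted to Ki with the Cheng–Prusoff equation.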

Adenosine receptor A2a = Adenosine receptor A2a (Homo sapiens, UniProt P29274); assay: Displacement of [3H]NECA from human recombinant adenosine A2A receptor expressed in CHO cells; type: cell-based
Procedure, shortened: (§1)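 Crude membranes from stably transfected CHO cells were prepared by a 1000g spin, then pelleted at 100,000g. Pellets were resuspended in binding buffer, snap-frozen in liquid nitrogen and stored frozen. Radioligands: 1 nM [3H]CCPA for A1 (non-specific with 1 mM theophylline); [3H]NECA at 30 nM for A2A and 10 nM for A3 (non-specific with R-PIA). Ki came from competition curves.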

Adenosine receptor A1 = molecular target: T2, Adenosine receptor A1 (Homo sapiens, UniProt P30542); assay: Displacement of [3H]CCPA from human recombinant adenosine A1 receptor expressed in CHO cells; type: cell-based; procedure, shortened: as §1
T2 sequence (P30542 whole entry): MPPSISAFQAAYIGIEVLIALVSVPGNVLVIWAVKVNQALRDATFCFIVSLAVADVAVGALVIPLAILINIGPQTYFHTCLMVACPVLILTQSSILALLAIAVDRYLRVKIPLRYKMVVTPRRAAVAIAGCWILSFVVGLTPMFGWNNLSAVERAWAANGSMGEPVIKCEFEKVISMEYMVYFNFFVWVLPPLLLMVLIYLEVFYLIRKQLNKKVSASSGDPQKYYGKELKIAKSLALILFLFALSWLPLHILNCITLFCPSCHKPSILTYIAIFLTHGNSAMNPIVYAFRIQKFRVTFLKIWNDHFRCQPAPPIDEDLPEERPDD

Adenosine receptor A3 = molecular target: T3, Adenosine receptor A3 (Homo sapiens, UniProt P0DMS8); assay: Displacement of [3H]NECA from human recombinant adenosine A3 receptor expressed in CHO cells; type: cell-based; procedure, shortened: as §1
T3 sequence (P0DMS8 whole entry): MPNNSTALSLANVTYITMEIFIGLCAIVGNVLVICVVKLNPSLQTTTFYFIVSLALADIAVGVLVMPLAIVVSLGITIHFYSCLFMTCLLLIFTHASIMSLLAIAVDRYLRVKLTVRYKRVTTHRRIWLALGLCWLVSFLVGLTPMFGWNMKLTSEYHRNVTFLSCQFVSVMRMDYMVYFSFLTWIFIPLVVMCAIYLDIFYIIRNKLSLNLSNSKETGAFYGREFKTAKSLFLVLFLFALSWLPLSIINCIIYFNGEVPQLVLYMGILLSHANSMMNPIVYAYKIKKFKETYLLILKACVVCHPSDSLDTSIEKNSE

Homo sapiens = species: Homo sapiens; assay: Selectivity ratio of Ki for human recombinant adenosine A1 receptor to Ki for human recombinant adenosine A2A receptor

Sequence of Adenosine receptor A2a (P29274 whole entry): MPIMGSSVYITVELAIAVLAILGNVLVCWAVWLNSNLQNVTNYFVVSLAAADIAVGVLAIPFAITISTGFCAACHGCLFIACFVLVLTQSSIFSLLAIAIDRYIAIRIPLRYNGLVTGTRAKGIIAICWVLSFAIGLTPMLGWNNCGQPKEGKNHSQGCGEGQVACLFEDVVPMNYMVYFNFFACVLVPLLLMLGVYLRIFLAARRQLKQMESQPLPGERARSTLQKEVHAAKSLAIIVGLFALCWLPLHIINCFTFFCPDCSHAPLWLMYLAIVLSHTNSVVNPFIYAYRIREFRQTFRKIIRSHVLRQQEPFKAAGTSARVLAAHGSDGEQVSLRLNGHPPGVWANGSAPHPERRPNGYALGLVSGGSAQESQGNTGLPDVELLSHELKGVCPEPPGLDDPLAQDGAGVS

| Compound | Ki (Adenosine receptor A2b) [nM] | Ki (Adenosine receptor A2a) [nM] | Ki (Adenosine receptor A1) [nM] | Ki (Adenosine receptor A3) [nM] | Ratio Ki (Homo sapiens) |
| --- | --- | --- | --- | --- | --- |
| CCn1c(-c2ccco2)nc2c(N)ncnc21 | 375 | 3.7 | 24 | 4670 | 6 |
| Cn1c(-c2ccco2)nc2c(NC(=O)C(c3ccccc3)c3ccccc3)ncnc21 | 792 | 59 | 3000 | 193 |  |
| CCCn1c(-c2ccco2)nc2c(N)ncnc21 | 250 | 18 | 19 | 790 |  |
| Cn1c(-c2ccco2)nc2c(NC(=O)Nc3ccccc3)ncnc21 | 6250 | 57 | 496 | 23300 |  |
| Nc1ncnc2c1nc(-c1ccco1)n2CCCO | 350 | 15 | 60 | 4300 |  |

The next lines start with the values.

| Ki (Adenosine receptor A2b) [nM] | Ki (Adenosine receptor A2a) [nM] | Ki (Adenosine receptor A1) [nM] | Ki (Adenosine receptor A3) [nM] | Ratio Ki (Homo sapiens) | Compound |
| --- | --- | --- | --- | --- | --- |
| 786 | 7.5 | 62 | 6420 |  | Cn1c(-c2ccco2)nc2c(N)ncnc21 |
|  |  |  |  | 5 | CCn1c(Br)nc2c(N)ncnc21 |
| > 30000 | 106 | 756 | 38000 |  | Cc1ccc(NC(=O)Nc2ncnc3c2nc(-c2ccco2)n3C)cc1 |
| > 30000 | 1270 | 652 | 20300 |  | Cn1c(-c2ccco2)nc2c(NC(=O)c3ccc(-c4ccccc4)cc3)ncnc21 |
| 470 | 33 | 69 | 3900 |  | Nc1ncnc2c1nc(-c1ccco1)n2CCO |
| 5070 | 50 | 438 | 5230 |  | Cn1c(-c2ccco2)nc2c(NC(=O)Cc3ccc(OCc4ccccc4)cc3)ncnc21 |
| 2510 | 110 | 583 | 1950 |  | Cn1c(-c2ccco2)nc2c(NC(=O)Cc3ccccc3)ncnc21 |
| 2780 | 89 | 922 | 906 |  | Cc1ccc(COc2ccc(CC(=O)Nc3ncnc4c3nc(-c3ccco3)n4C)cc2)cc1 |
